{"data": "Published values gathered from unrelated publications", "target": "Serine/threonine-protein kinase TAO1 (TAOK1, Homo sapiens, UniProt Q7L7X3)", "Residues used in one study (Q7L7X3 1-1001)": "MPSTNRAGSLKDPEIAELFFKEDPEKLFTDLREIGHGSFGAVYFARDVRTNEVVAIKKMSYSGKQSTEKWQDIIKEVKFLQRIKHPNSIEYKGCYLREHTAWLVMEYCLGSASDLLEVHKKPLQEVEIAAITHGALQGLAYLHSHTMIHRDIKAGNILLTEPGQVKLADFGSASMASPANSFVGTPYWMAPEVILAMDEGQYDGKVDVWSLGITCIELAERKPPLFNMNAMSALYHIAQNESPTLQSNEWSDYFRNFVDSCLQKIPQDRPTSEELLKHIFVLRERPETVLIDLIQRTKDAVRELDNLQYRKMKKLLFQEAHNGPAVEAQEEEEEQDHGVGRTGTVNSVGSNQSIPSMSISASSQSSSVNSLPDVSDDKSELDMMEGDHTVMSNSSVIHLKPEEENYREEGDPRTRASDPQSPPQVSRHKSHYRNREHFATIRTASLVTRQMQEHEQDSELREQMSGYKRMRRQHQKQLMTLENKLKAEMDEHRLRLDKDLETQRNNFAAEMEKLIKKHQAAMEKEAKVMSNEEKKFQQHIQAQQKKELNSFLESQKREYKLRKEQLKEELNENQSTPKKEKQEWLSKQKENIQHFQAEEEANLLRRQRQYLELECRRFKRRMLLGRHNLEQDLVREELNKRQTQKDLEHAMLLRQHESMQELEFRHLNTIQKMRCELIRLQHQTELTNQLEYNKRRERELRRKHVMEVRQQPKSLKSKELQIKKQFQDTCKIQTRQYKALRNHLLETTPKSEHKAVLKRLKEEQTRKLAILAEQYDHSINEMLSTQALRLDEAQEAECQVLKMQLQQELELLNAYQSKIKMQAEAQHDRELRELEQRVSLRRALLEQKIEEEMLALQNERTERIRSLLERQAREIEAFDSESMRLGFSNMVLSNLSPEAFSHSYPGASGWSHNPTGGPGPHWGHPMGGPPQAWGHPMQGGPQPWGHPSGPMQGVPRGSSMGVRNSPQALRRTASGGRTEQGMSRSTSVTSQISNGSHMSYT", "note": "Protocols differ between the studies behind these lines."}
{"SMILES": "CNCc1ccccc1-c1csc([C@H](C)Nc2nc(C)nc3cc(OC)c(OC)cc23)c1", "test": "cell-free assay, competition with immobilised ligand", "setting": "1 µM", "remaining binding [%]": 100}
{"SMILES": "COc1cnc(Nc2cccc(S(N)(=O)=O)c2)nc1N1CCN(c2ccccc2)C(=O)C1", "test": "binding, competition with immobilised ligand", "setting": "1 µM", "remaining binding [%]": 86}
{"SMILES": "O=C1NC(c2ccccn2)Sc2ccccc21 (stereo not shown)", "test": "cell-free assay, competition with immobilised ligand", "setting": "1 µM", "remaining binding [%]": 96}
{"SMILES": "FC(F)(F)Oc1cccc(-c2cnc3ccc(-c4ccncc4)nn23)c1", "test": "binding, competition with immobilised ligand", "setting": "5 µM", "remaining binding [%]": 40}
{"SMILES": "CN(C(=O)c1ccccc1)c1cc(N(C)c2ccc3c(c2)CCc2ccc(C(=O)NCCN4CCOCC4)cc2C3=O)ccc1F", "test": "cell-free assay, competition with immobilised ligand", "setting": "1 µM", "remaining binding [%]": 81}
{"SMILES": "C[C@H]1CCN(c2nccc(-c3cnn4ncccc34)n2)C1", "test": "binding", "setting": "1 µM", "remaining binding [%]": 78}
{"SMILES": "O=C1CCc2cc(Nc3cc(OC4CCOCC4)c([N+](=O)[O-])cc3Cl)ccc2N1", "test": "cell-free assay, competition with immobilised ligand", "setting": "1 µM", "remaining binding [%]": 81}
{"SMILES": "c1cncc(-c2cccc(Nc3nccc(NC4CCCCC4)n3)c2)c1", "test": "binding, competition with immobilised ligand", "setting": "10 µM", "remaining binding [%]": 97}
{"SMILES": "Cc1cnn2ncc(-c3ccnc(N(C)C)n3)c2c1", "test": "binding", "setting": "1 µM", "remaining binding [%]": 92}
{"SMILES": "O=C(NCCCN1CCOCC1)c1ccc(Nc2ncc(Cl)c(-c3ccc(Cl)s3)n2)cc1", "test": "binding, competition with immobilised ligand", "setting": "1 µM", "remaining binding [%]": 43}
{"SMILES": "CC1CCCN1c1nccc(-c2cnn3ncccc23)n1 (stereo not shown)", "test": "binding", "setting": "1 µM", "remaining binding [%]": 100}
{"SMILES": "CC1=C(C#N)[C@@H](c2ccc3[nH]nc(C)c3c2)C(C#N)=C(c2ccc(Cl)cc2)N1", "test": "cell-free assay, competition with immobilised ligand", "setting": "1 µM", "remaining binding [%]": 100}
{"SMILES": "O=C(c1ccc(Nc2nccc(-c3cc4ccccc4s3)n2)cc1)N1CCC(N2CCCC2)CC1", "test": "binding, competition with immobilised ligand", "setting": "1 µM", "remaining binding [%]": 82}
{"SMILES": "CNC(=O)c1ccccc1Nc1cc(Nc2ccc(N3CCOCC3)cc2OC)ncc1C(F)(F)F", "test": "binding, competition with immobilised ligand", "setting": "1 µM", "remaining binding [%]": "< 10"}
{"SMILES": "c1cnn2ncc(-c3ccnc(N4CCC45COC5)n3)c2c1", "test": "binding", "setting": "1 µM", "remaining binding [%]": 58}
{"SMILES": "Nc1cnc(N2CCc3cc(S(=O)(=O)Nc4c(F)cc(Cl)cc4F)cc(N4CCCC4=O)c32)nc1", "test": "cell-free assay, competition with immobilised ligand", "setting": "1 µM", "remaining binding [%]": 80}
{"SMILES": "N[C@@H]1CCN(c2nccc(-c3cnn4ncccc34)n2)C1", "test": "binding", "setting": "1 µM", "remaining binding [%]": 100}
{"SMILES": "O=C(NCc1ncc(C(F)(F)F)cc1Cl)c1ccc2c(c1)C1(CCS(=O)(=O)CC1)[C@@H](C1CC1)N2S(=O)(=O)c1ccc(F)cc1", "test": "cell-free assay, competition with immobilised ligand", "setting": "1 µM", "remaining binding [%]": 91}
{"SMILES": "CN(c1nccc(-c2cnn3ncccc23)n1)C1CC1", "test": "binding", "setting": "1 µM", "remaining binding [%]": 100}
{"SMILES": "O=C(c1ccc(Nc2ncc(Cl)c(-c3cc4ccccc4s3)n2)cc1)N1CCC(N2CCCC2)CC1", "test": "binding, competition with immobilised ligand", "setting": "1 µM", "remaining binding [%]": 50}
{"SMILES": "CN(C)c1nccc(-c2cnc3ncccn23)n1", "test": "binding", "setting": "1 µM", "remaining binding [%]": 59}
{"SMILES": "O=C(Nc1c[nH]nc1C(=O)NC1CCNCC1)c1cc(F)cc(F)c1", "test": "binding, competition with immobilised ligand", "setting": "1 µM", "remaining binding [%]": 80}
